Assay results from ChEMBL document CHEMBL1126621 (J Med Chem, 1993).
Bridge positions count the residues as written; N and C are the ends. Square brackets hold non-standard residues; d marks the D form. Peptide text beside a SMILES is read from it. Pen = CC(C)(S)[C@H](N)C(=O)O

Experiments:
[1] = Relative affinity for delta and kappa opioid receptors of guinea pig brain homogenate; conditions: Cavia porcellus
[2] = biological target: Mu-type opioid receptor (Cavia porcellus, UniProt P97266); experiment: Inhibition of [3H]PL-17 binding to mu opioid receptor of guinea pig brain homogenate
Mu-type opioid receptor, sequence (P97266 whole entry): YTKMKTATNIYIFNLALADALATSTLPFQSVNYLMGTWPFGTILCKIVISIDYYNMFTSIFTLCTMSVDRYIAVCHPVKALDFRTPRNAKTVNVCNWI

[3] = biological target: T1, Kappa-type opioid receptor (Cavia porcellus, UniProt P41144); experiment: (§1) Inhibition of [3H]U-69593 binding to kappa opioid receptor of guinea pig brain homogenate
T1 sequence (P41144 whole entry): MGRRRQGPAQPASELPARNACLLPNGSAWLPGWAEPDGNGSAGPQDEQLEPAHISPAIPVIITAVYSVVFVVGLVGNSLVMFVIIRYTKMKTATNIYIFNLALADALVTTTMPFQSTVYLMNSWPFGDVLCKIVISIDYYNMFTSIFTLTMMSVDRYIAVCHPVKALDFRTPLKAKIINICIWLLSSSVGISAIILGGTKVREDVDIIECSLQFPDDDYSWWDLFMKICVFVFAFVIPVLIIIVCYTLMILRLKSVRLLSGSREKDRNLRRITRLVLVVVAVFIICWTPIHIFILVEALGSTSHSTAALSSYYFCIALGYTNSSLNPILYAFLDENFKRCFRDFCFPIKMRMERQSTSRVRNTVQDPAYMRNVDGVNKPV
Method in brief: (§2)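 Adult male Hartley guinea pig whole-brain membranes in 50 mM Tris-HCl pH 7.4, preincubated 25 °C 30 min to strip endogenous peptides. Assay buffer: Tris with BSA, bestatin, bacitracin, captopril, PMSF. Ten concentrations over 800-fold range, duplicate tubes. 10 μM naltrexone defined nonspecific binding. 25 °C for 3 h, then PEI-treated GF/B filtration and scintillation counting. One/two-site nonlinear regression or logistic fit. ≥3 independent runs, mean ± SEM.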

[4] = biological target: Delta-type opioid receptor (Mus musculus, UniProt P32300); experiment: Inhibition of delta-selective antagonist binding to opioid receptor of mouse vas dferens
Delta-type opioid receptor, sequence (P32300 whole entry): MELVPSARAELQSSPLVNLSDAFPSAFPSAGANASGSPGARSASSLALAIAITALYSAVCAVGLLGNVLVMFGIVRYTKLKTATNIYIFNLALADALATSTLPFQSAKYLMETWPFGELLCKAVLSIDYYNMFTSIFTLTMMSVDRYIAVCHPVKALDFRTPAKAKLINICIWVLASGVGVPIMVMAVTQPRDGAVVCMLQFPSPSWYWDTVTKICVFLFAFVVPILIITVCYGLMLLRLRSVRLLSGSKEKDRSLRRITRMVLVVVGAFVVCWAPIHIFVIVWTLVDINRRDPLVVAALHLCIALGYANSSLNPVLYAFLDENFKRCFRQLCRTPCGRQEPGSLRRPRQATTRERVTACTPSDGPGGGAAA
Method in brief: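 Mouse vas deferens at 500 mg tension in Mg-free Krebs, 37 °C, 95% O2/5% CO2. Field-stimulated with 2-ms supramaximal pulses; isometric contractions recorded. Cumulative concentration-response. At least 2 assays in duplicate.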

[5] = biological target: T1, Kappa-type opioid receptor; experiment: as §1; remark: listed apart in the source
Method in brief: as §2, with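 “PMSF. Radioligand: [3H]DPDPE 1.0 nM (δ) or [3H]U-69,593 0.75 nM (κ).” for “PMSF.”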

| SMILES | Selectivity [1] | IC50 [2] | IC50 [3] | IC50 [4] | IC50 [5] |
| --- | --- | --- | --- | --- | --- |
| CC[C@H](C)[C@H]1NC(=O)[C@H](CCCN=C(N)N)NC(=O)[C@@H](CCCN=C(N)N)NC(=O)[C@H](NC(=O)[C@H](Cc2ccccc2)NC(=O)CNC(=O)CNC(=O)[C@@H](N)Cc2ccc(O)cc2)C(C)(C)SSC[C@H](C(=O)O)NC(=O)[C@H]2CCCN2C(=O)[C@H](CCCN=C(N)N)NC1=O | 165 | – | – | – | – |
| CC[C@H](C)[C@H]1NC(=O)[C@H](CCCN=C(N)N)NC(=O)[C@@H](CCCN=C(N)N)NC(=O)[C@H](NC(=O)[C@H](Cc2ccccc2)NC(=O)CNC(=O)[C@@H](C)NC(=O)[C@@H](N)Cc2ccc(O)cc2)CSSC[C@H](C(=O)O)NC(=O)[C@H]2CCCN2C(=O)[C@H](CCCN=C(N)N)NC1=O | 1.3 | – | – | – | – |
| CC[C@H](C)[C@H]1NC(=O)[C@H](CCCN=C(N)N)NC(=O)[C@@H](CCCN=C(N)N)NC(=O)[C@H](NC(=O)[C@H](Cc2ccccc2)NC(=O)CNC(=O)CNC(=O)[C@@H](N)Cc2ccc(O)cc2)CSSC[C@H](C(=O)N2CCC[C@@H]2C(=O)N[C@H](CCCCN)C(=O)O)NC1=O | 36 | – | – | – | – |
| CC[C@H](C)[C@H]1NC(=O)[C@H](CCCN=C(N)N)NC(=O)[C@@H](CCCN=C(N)N)NC(=O)[C@H](NC(=O)[C@H](Cc2ccccc2)NC(=O)CNC(=O)CNC(=O)[C@@H](N)Cc2ccc(O)cc2)CSSC[C@H](C(=O)O)NC(=O)[C@@H](CC(C)C)NC(=O)[C@H](CCCCN)NC(=O)C2CCCN2C(=O)[C@H](CCCN=C(N)N)NC1=O (stereo in doubt) | 46 | – | – | – | – |
| CC(C)C[C@H](NC(=O)[C@H](Cc1ccccc1)NC(=O)CNC(=O)CNC(=O)[C@@H](N)Cc1ccc(O)cc1)C(=O)N[C@@H](CCCN=C(N)N)C(=O)N[C@@H](CCCN=C(N)N)C(=O)N[C@H]1CSSC[C@H](C(=O)O)NC(=O)[C@@H](CC(C)C)NC(=O)[C@H](CCCCN)NC(=O)[C@H]2CCCN2C(=O)[C@H](CCCN=C(N)N)NC1=O | 55 | – | – | – | – |
| CC[C@H](C)[C@@H]1NC(=O)[C@H](CCCN=C(N)N)NC(=O)[C@H](CCCN=C(N)N)NC(=O)[C@@H](NC(=O)[C@H](Cc2ccccc2)NC(=O)CNC(=O)[C@@H](C)NC(=O)[C@@H](N)Cc2ccc(O)cc2)CSSC[C@@H](C(N)=O)NC(=O)[C@@H]2CCCN2C(=O)[C@H](CCCN=C(N)N)NC1=O | – | 9.69 nM | 81.2 nM | > 6000 nM | – |
| CC[C@H](C)[C@H]1NC(=O)[C@H](CCCN=C(N)N)NC(=O)[C@@H](CCCN=C(N)N)NC(=O)[C@H](NC(=O)[C@H](Cc2ccccc2)NC(=O)CNC(=O)CNC(=O)[C@@H](N)Cc2ccc(O)cc2)CSSC[C@H](C(=O)N[C@H](CCCN=C(N)N)C(=O)N[C@H](CCCCN)C(=O)O)NC1=O | 43 | – | – | – | – |
| CC[C@H](C)[C@@H]1NC(=O)[C@H](CCCNC(=N)N)NC(=O)[C@H](CCCNC(=N)N)NC(=O)[C@@H](NC(=O)[C@H](Cc2ccccc2)NC(=O)CNC(=O)CNC(=O)[C@@H](N)Cc2ccccc2)CSSC[C@@H](C(N)=O)NC(=O)[C@@H]2CCCN2C(=O)[C@H](CCCNC(=N)N)NC1=O (H-FGGFCRRIRPC-NH2; disulfide 5-11) | – | 61.2 nM | 15.1 nM | > 3000 nM | – |
| CC[C@H](C)[C@@H]1NC(=O)[C@H](CCCN=C(N)N)NC(=O)[C@H](CCCN=C(N)N)NC(=O)[C@@H](NC(=O)[C@H](Cc2ccccc2)NC(=O)CNC(=O)CNC(=O)[C@@H](N)Cc2ccc(O)cc2)CSSC[C@@H](C(=O)N2CCC[C@H]2C(=O)N[C@@H](CCCCN)C(N)=O)NC1=O (H-YGGFCRRICPK-NH2; disulfide 5-9) | – | 6.43 nM | 0.868 nM | > 3000 nM | – |
| CC[C@H](C)[C@@H]1NC(=O)[C@H](CCCN=C(N)N)NC(=O)[C@H](CCCN=C(N)N)NC(=O)[C@@H](NC(=O)[C@H](Cc2ccccc2)NC(=O)CNC(=O)CNC(=O)[C@@H](N)Cc2ccc(O)cc2)C(C)(C)SSC[C@@H](C(N)=O)NC(=O)[C@@H]2CCCN2C(=O)[C@H](CCCN=C(N)N)NC1=O (H-YGGF[Pen]RRIRPC-NH2; disulfide 5-11) | – | 1.26 nM | 0.522 nM | > 6000 nM | – |
| CC[C@H](C)[C@@H]1NC(=O)[C@@H](CCCN=C(N)N)NC(=O)[C@H](CCCN=C(N)N)NC(=O)[C@H](NC(=O)[C@H](Cc2ccccc2)NC(=O)CNC(=O)CNC(=O)[C@@H](N)Cc2ccc(O)cc2)CSSC[C@H](C(=O)N[C@@H](CCCCN)C(=O)O)NC(=O)[C@@H](CCCN=C(N)N)NC1=O | 139 | – | – | – | – |
| CC[C@H](C)[C@@H]1NC(=O)[C@H](CCCNC(=N)N)NC(=O)[C@H](CCCNC(=N)N)NC(=O)[C@@H](NC(=O)[C@H](Cc2ccccc2)NC(=O)CNC(=O)CNC(=O)[C@@H](N)Cc2ccc(O)cc2)CSSC[C@@H](C(N)=O)NC(=O)[C@H](CC(C)C)NC(=O)[C@H](CCCCN)NC(=O)[C@H]2CCCN2C(=O)[C@H](CCCNC(=N)N)NC1=O | – | 2.48 nM | 0.21 nM | 4100 nM | – |
| CC(C)C[C@H](NC(=O)[C@H](Cc1ccccc1)NC(=O)CNC(=O)CNC(=O)[C@@H](N)Cc1ccc(O)cc1)C(=O)N[C@@H](CCCNC(=N)N)C(=O)N[C@@H](CCCNC(=N)N)C(=O)N[C@@H]1CSSC[C@H](C(=O)N[C@@H](CCCCN)C(N)=O)NC(=O)[C@H](CCCCN)NC(=O)[C@@H]2CCCN2C(=O)[C@H](CCCNC(=N)N)NC1=O | – | 0.674 nM | 0.116 nM | 25.3 nM | – |
| CC(C)C[C@H](NC(=O)[C@H](Cc1ccccc1)NC(=O)CNC(=O)CNC(=O)[C@@H](N)Cc1ccc(O)cc1)C(=O)N[C@@H](CCCN=C(N)N)C(=O)N[C@@H](CCCN=C(N)N)C(=O)N[C@@H]1CSSC[C@@H](C(=O)N[C@@H](CCCCN)C(=O)O)NC(=O)[C@@H](CCCCN)NC(=O)[C@@H]2CCCN2C(=O)[C@@H](CCCN=C(N)N)NC1=O | 56 | – | – | – | – |
| CC[C@H](C)[C@@H]1NC(=O)[C@H](CCCN=C(N)N)NC(=O)[C@H](CCCN=C(N)N)NC(=O)[C@@H](NC(=O)[C@H](Cc2ccccc2)NC(=O)CNC(=O)CNC(=O)[C@@H](N)Cc2ccc(O)cc2)CSSC[C@@H](C(=O)N[C@@H](CCCCN)C(N)=O)NC(=O)[C@H](CCCN=C(N)N)NC1=O (H-YGGFCRRIRCK-NH2; disulfide 5-10) | – | 4.26 nM | 0.593 nM | > 3000 nM | – |
| CC(C)C[C@H](NC(=O)[C@H](Cc1ccccc1)NC(=O)CNC(=O)CNC(=O)[C@@H](N)Cc1ccc(O)cc1)C(=O)N[C@@H](CCCN=C(N)N)C(=O)N[C@@H](CCCN=C(N)N)C(=O)N[C@H]1CSSC[C@H](C(N)=O)NC(=O)[C@H](CC(C)C)NC(=O)[C@H](CCCCN)NC(=O)[C@@H]2CCCN2C(=O)[C@H](CCCN=C(N)N)NC1=O | – | 0.38 nM | 0.035 nM | 9.17 nM | – |
| CC[C@H](C)[C@@H]1NC(=O)[C@H](CCCN=C(N)N)NC(=O)[C@H](CCCN=C(N)N)NC(=O)[C@@H](NC(=O)[C@H](Cc2ccccc2)NC(=O)CNC(=O)CNC(=O)[C@@H](N)Cc2ccc(O)cc2)CSSC[C@@H](C(=O)N[C@@H](CCCN=C(N)N)C(=O)N[C@@H](CCCCN)C(N)=O)NC1=O (H-YGGFCRRICRK-NH2; disulfide 5-9) | – | 5.81 nM | – | 6260 nM | 0.42 nM |
| CC[C@H](C)[C@@H]1NC(=O)[C@H](CCCNC(=N)N)NC(=O)[C@@H](NC(=O)[C@H](CC(C)C)NC(=O)[C@H](Cc2ccccc2)NC(=O)CNC(=O)CNC(=O)[C@@H](N)Cc2ccc(O)cc2)CSSC[C@@H](C(=O)N[C@@H](CCCCN)C(N)=O)NC(=O)[C@H](CCCNC(=N)N)NC1=O (H-YGGFLCRIRCK-NH2; disulfide 6-10) | – | 0.091 nM | 0.047 nM | 92.6 nM | – |
| CC[C@H](C)[C@H]1NC(=O)[C@H](CCCN=C(N)N)NC(=O)[C@@H](CCCN=C(N)N)NC(=O)[C@H](NC(=O)[C@H](Cc2ccccc2)NC(=O)CNC(=O)CNC(=O)[C@@H](N)Cc2ccccc2)CSSC[C@H](C(=O)O)NC(=O)[C@H]2CCCN2C(=O)[C@H](CCCN=C(N)N)NC1=O | 26 | – | – | – | – |
| CC[C@H](C)[C@H]1NC(=O)[C@H](CCCN=C(N)N)NC(=O)[C@@H](NC(=O)[C@H](CC(C)C)NC(=O)[C@H](Cc2ccccc2)NC(=O)CNC(=O)CNC(=O)[C@@H](N)Cc2ccc(O)cc2)CSSC[C@@H](C(=O)N[C@@H](CCCCN)C(=O)O)NC(=O)[C@H](CCCN=C(N)N)NC1=O | 10 | – | – | – | – |
